Measured values taken from ChEMBL document CHEMBL1156385, “Macharistol, a new cytotoxic cinnamylphenol from the stems of Machaerium aristulatum” (J Nat Prod, 2001).
≈ marks a conversion by molar mass, not a printed value. Calls of active or inactive are those of the source. No cut-off for these calls is given here.

Key:
[1] = tested on: KB; assay: Cytotoxicity against human KB cells; type: functional, cell-based
[2] = tested on: Mus musculus; assay: Toxicity in athymic NCr nu/nu mouse implanted with human KB cells at intraperitoneal compartment assessed as body weight loss at 25 mg/kg, ip administered once daily after 3 to 6 days of fiber implantation measured on day 7 by hollow fiber assay; type: organism-based; set-up: dose 25 mg/kg, route intraperitoneal; details: in vivo
In short: (§1)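 Female athymic NCr nu/nu mice carried i.p. and s.c. hollow fibers with KB, Col-2 or hTERT-RPE1 cells. They received the PVP-coprecipitated compound in PBS at 6.25, 12.5 or 25 mg/kg i.p. once daily on days 3–6 after implantation. Toxicity was followed as body weight, recorded daily.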

[3] = tested on: Mus musculus; assay: Toxicity in athymic NCr nu/nu mouse implanted with human telomerase […] RPE1 cells at intraperitoneal compartment assessed as body weight loss at 25 mg/kg, ip administered once daily after 3 to 6 days of fiber implantation measured on day 7 by hollow fiber assay; type: organism-based; set-up: dose 25 mg/kg, route intraperitoneal; details: in vivo; in short: as §1
[4] = tested on: Mus musculus; assay: Toxicity in athymic NCr nu/nu mouse implanted with human Col2 cells at intraperitoneal compartment assessed as body weight loss at 25 mg/kg, ip administered once daily after 3 to 6 days of fiber implantation measured on day 7 by hollow fiber assay; type: organism-based; set-up: dose 25 mg/kg, route intraperitoneal; details: in vivo; in short: as §1
[5] = tested on: Col2; assay: Growth inhibition of human Col2 cells implanted at intraperitoneal compartment of athymic NCr nu/nu mouse at 25 mg/kg, ip administered once daily after 3 to 6 days of fiber implantation measured on day 7 by hollow fiber assay; type: functional; details: read-out: GI
In short: (§2)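 Hollow fibers carrying KB (7.5 × 10⁵ cells/mL), Col-2 (10⁶ cells/mL) or hTERT-RPE1 (2.5 × 10⁶ cells/mL) cells were implanted i.p. and s.c. in female athymic NCr nu/nu mice. Compound was coprecipitated with PVP (MW 360 000) and dissolved in PBS. Doses of 6.25, 12.5 or 25 mg/kg were given i.p. once daily on days 3–6 after implantation. Fiber cell growth inhibition was measured.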

[6] = tested on: Mus musculus; assay: Toxicity in athymic NCr nu/nu mouse implanted with human Col2 cells at subcutaneous compartment assessed as body weight loss at 25 mg/kg, ip administered once daily after 3 to 6 days of fiber implantation measured on day 7 by hollow fiber assay; type: organism-based; set-up: dose 25 mg/kg; details: in vivo, sc; in short: as §1
[7] = Growth inhibition of human telomerase […] RPE1 cells implanted at intraperitoneal compartment of athymic NCr nu/nu mouse at 25 mg/kg, ip administered once daily after 3 to 6 days of fiber implantation measured on day 7 by hollow fiber assay; type: functional, TERT-RPE1; details: RPE-1, ip, read-out: GI; in short: as §2
[8] = tested on: LNCaP; assay: Cytotoxicity against human LNCAP cells; type: functional, cell-based
[9] = tested on: Col2; assay: Cytotoxicity against human Col2 cells; type: functional, cell-based
[10] = tested on: Mus musculus; assay: Toxicity in athymic NCr nu/nu mouse implanted with human telomerase […] RPE1 cells at subcutaneous compartment assessed as body weight loss at 25 mg/kg, ip administered once daily after 3 to 6 days of fiber implantation measured on day 7 by hollow fiber assay; type: organism-based; set-up: dose 25 mg/kg; details: in vivo, sc; in short: as §1
[11] = tested on: Col2; assay: Growth inhibition of human Col2 cells implanted at subcutaneous compartment of athymic NCr nu/nu mouse at 25 mg/kg, ip administered once daily after 3 to 6 days of fiber implantation measured on day 7 by hollow fiber assay; type: functional; details: Col2, sc, read-out: GI; in short: as §2
[12] = tested on: Mus musculus; assay: Toxicity in athymic NCr nu/nu mouse implanted with human KB cells at subcutaneous compartment assessed as body weight loss at 25 mg/kg, ip administered once daily after 3 to 6 days of fiber implantation measured on day 7 by hollow fiber assay; type: organism-based; set-up: dose 25 mg/kg; details: in vivo, sc; in short: as §1
[13] = tested on: KB; assay: Growth inhibition of human KB cells implanted at subcutaneous compartment of athymic NCr nu/nu mouse at 25 mg/kg, ip administered once daily after 3 to 6 days of fiber implantation measured on day 7 by hollow fiber assay; type: functional; details: sc, read-out: GI; in short: as §2
[14] = Growth inhibition of human telomerase […] RPE1 cells implanted at subcutaneous compartment of athymic NCr nu/nu mouse at 25 mg/kg, ip administered once daily after 3 to 6 days of fiber implantation measured on day 7 by hollow fiber assay; type: functional, TERT-RPE1; details: RPE-1, sc, read-out: GI; in short: as §2
[15] = tested on: KB; assay: Growth inhibition of human KB cells implanted at intraperitoneal compartment of athymic NCr nu/nu mouse at 25 mg/kg, ip administered once daily after 3 to 6 days of fiber implantation measured on day 7 by hollow fiber assay; type: functional; details: read-out: GI; in short: as §2

SMILES: COc1ccc2c(c1)O[C@@H]1c3ccc(O)cc3OC[C@H]21
- EC50 [1]: 2.4 µg/mL (≈ 8.88 µM)

SMILES: COc1c(O)cc(C/C=C/c2ccccc2)c(OC)c1O [MACHARISTOL]
- Activity [2]: Non-toxic
- Activity [3]: Non-toxic
- EC50 [1]: 1.7 µg/mL (≈ 5.94 µM)
- Activity [4]: Non-toxic
- inhibition in vivo at 25 mg/kg [5]: 35%
- Activity [6]: Non-toxic
- inhibition in vivo at 25 mg/kg [7]: 31%
- EC50 [8]: 2.4 µg/mL (≈ 8.38 µM)
- EC50 [9]: 3 µg/mL (≈ 10.5 µM)
- Activity [10]: Non-toxic
- inhibition in vivo at 25 mg/kg [11]: 35%
- Activity [12]: Non-toxic
- inhibition in vivo at 25 mg/kg [13]: 0%
- inhibition in vivo at 25 mg/kg [14]: 45%
- inhibition in vivo at 25 mg/kg [15]: 23%

SMILES: Oc1ccc2c(c1)OC[C@@H]1c3cc4c(cc3O[C@H]21)OCO4
- Activity [1]: inactive

SMILES: COc1ccc(-c2coc3cc(O)ccc3c2=O)cc1
- Activity [1]: inactive
